The nature of assay [1]: Her2 expression decrease, cell viability multiplex – SKBR3 breast tumor cells, AlphaScreen, ATP viability, primary screen (AID 461;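 active means Her2 level under about 52% in both replicate screens, with viability over 70% of control, limit read from the data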;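 on Her2 level: lower value means less Her2 protein in the cells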;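 on viability: percent of carrier control wells set as 100% viability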). The note with it: SKBR3 Her2 protein level, 18-24 h, measured here: SKBR3 viability, ATP luminescence, at 10 µM. In general terms: Bead proximity is the source of the signal in Alpha formats.
Assay [2] addresses Receptor tyrosine-protein kinase erbB-2 (Homo sapiens) (UniProt P04626). The assay is described as above. The note with it: 18-24 h, at 10 µM, stronger effect = lower value.
Assay [3] in a line: reduced viability of SK-BR-3 breast cancer cells – cell-based, 24 h, human, pilot screen (AID 572).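 Further: compound exposure lasted between 18 and 24 h rather than exactly 24 h; 100% = carrier-treated control wells.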 The note with it: SK-BR-3 viability, CellTiter-Glo luminescence, at 10 µM, stronger effect = lower value. On the technique in general: In ATP-based viability assays light output follows the ATP content of the culture.
A short description of assay [4]: HUVEC growth inhibition – cell-based, human, primary screen (AID 575;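 active means viability at or below 30% in both replicate assays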;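 further: 100% = median of untreated cell wells with 0.1% DMSO on each plate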). The note with it: HUVEC proliferation, CellTiter-Glo luminescence, 72 h; at 10 µM; stronger effect = lower value. The procedure, abridged: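 System: primary human umbilical vein endothelial cells; Quantity: 1250 endothelial cells in each well; Buffer or medium: supplemented EBM, 2% fetal bovine serum; Doses: one dose, 10 µM final, 0.1% DMSO; Incubation: 72 h compound incubation; Technique: ATP-based CellTiter-Glo luminescent read; Evaluation: percent of median DMSO-control luminescence; Controls: vehicle and MePR control wells.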

Assay [5] in a line: H69AR cell proliferation blockers – human, duplicate replicates, primary screen (AID 580;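 active means viability at or under a set limit in both replicates, limit being median viability minus 3 SD, cut at about 48% in these data, passing the limit was not always enough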;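 further: 100% = mean luminescence of untreated wells and 0% = no signal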). The note with it: H69AR lung tumor cells viability, ATP luminescence, 72 h; at 10 µM; stronger effect = lower value.
Assay [6] is described as follows: MRP1 drug-resistance reversers in H69AR cells – cell-based, doxorubicin co-treatment, pilot screen (AID 601;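 active means viability loss from added drug above about 55%, and viability with drug at most 40%, in both replicates, limit read from the data, passing the limit was not always enough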). The note with it: CellTiter-Glo, 72 h, at 10 µM; for differential viability (reversal): stronger effect = higher value.
A short description of assay [7]: yeast transport mutant growth inhibition pilot in 384-well plates, post-Golgi transport modulator project (AID 636; in the data active means inhibition above about 31%). The note with it: absorbance 615 nm, about 18 h, stronger effect = higher value.
Assay [8] in a line: growth suppression of yeast trafficking mutant, preliminary HTS, modulators of trafficking downstream of Golgi apparatus project, 1536-format plate, OD 615 nm (AID 637; in the data active means inhibition above about 30%). The note with it: yeast transport mutant growth, absorbance 615 nm, 18 h; stronger effect = higher value.
Setting [9] is: H69AR cells + 2 uM doxorubicin, measured here: viability with 2 uM doxorubicin, stronger effect = lower value.
The mark [10] stands for this setting: H69AR cells, compound alone cytotoxicity.

Structures are written as SMILES. Activity calls are given as the source filed them.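 How the source made its calls, unless noted: active means viability at or below 10% of carrier control in both of two separate runs; inconclusive means viability at or below 10% in only one of the two runs; inactive means the rest.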

Chain of Receptor tyrosine-protein kinase erbB-2 (Homo sapiens) (P04626 whole entry, looked up): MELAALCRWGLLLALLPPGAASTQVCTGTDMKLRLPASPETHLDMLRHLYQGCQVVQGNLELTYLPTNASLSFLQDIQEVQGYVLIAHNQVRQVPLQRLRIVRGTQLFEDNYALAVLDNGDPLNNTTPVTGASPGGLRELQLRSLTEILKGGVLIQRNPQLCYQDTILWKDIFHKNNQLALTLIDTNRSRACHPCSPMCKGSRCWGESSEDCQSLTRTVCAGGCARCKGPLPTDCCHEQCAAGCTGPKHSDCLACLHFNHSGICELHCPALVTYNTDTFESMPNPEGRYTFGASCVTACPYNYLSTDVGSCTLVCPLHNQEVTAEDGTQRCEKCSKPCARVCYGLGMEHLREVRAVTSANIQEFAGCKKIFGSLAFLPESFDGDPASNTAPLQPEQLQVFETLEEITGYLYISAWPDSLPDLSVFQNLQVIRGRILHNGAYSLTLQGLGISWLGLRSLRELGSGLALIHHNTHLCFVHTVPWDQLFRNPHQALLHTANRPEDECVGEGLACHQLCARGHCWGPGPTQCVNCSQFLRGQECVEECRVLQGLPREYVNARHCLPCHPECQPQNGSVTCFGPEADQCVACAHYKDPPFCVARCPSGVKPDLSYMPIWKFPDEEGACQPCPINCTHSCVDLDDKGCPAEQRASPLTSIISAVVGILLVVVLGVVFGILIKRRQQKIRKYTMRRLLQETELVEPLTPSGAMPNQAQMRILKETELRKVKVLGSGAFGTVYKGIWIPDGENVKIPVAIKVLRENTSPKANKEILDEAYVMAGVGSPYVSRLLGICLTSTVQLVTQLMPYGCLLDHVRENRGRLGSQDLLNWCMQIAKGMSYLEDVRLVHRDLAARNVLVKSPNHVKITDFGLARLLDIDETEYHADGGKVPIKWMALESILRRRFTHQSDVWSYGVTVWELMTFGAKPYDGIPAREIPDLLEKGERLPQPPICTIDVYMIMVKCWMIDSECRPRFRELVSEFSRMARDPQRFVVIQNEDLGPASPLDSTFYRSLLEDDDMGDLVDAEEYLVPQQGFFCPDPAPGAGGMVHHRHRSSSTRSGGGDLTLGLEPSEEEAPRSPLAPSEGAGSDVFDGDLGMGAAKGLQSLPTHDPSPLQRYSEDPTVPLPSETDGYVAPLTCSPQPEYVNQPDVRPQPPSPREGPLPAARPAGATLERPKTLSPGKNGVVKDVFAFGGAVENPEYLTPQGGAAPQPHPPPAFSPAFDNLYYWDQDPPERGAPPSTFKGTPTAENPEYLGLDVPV

`CC(C)=CCCC(C)NC(=O)NC1CCCCC1` (stereo not given): the viability – broadly, a read-out of living cells in per cent, often relative to untreated cells – was 91% in assay [1]; 91% (inactive) in assay [3]; 106% (inactive) in assay [4]; 107% (inactive) in assay [5]; 88.6% in assay [6] (setting [9]); 107% in assay [6] (setting [10]). For the same compound, in assay [2], the Her2 level is 94% (inactive). Besides, the differential viability (reversal) in assay [6] (H69AR cells + 2 uM doxorubicin) was 18% (inactive). For the same compound, the inhibition – broadly, the relative decrease from the control value, in per cent – in assay [7] was -5.33% (inactive); in assay [8], 2.74% (inactive).

For the compound `O=C(Cn1c(=O)n(Cc2ccc3c(c2)OCO3)c(=O)c2ccccc21)N1CCCc2ccccc21`, the viability was 87.5% in assay [1]; 87.5% (inactive) in assay [3]; 66.5% (inactive) in assay [4]; 82.2% (inactive) in assay [5]; 78.3% in assay [6] (setting [9]); 82.2% in assay [6] (setting [10]). The Her2 level in assay [2] is 80.5% (inactive). Also, in assay [6] (H69AR cells + 2 uM doxorubicin), the differential viability (reversal) is 3.96% (inactive). The inhibition was -0.39% (inactive) in assay [7] and 1.8% (inactive) in assay [8].

As for `COc1ccc(NC(=O)C(C)Oc2ccc(/C(C)=N\O)cc2)cc1` (stereo not given), the viability in assay [1] is 122%; in assay [3] it was 122% (inactive); in assay [4], 91.9% (inactive); in assay [5] it was 90.4% (inactive); in assay [6] (setting [9]), 83.3%; in assay [6] (setting [10]), 90.4%. Moreover, in assay [2], the Her2 level is 92% (inactive). Further, the differential viability (reversal) in assay [6] (H69AR cells + 2 uM doxorubicin) was 7.12% (inactive). The inhibition in assay [7] was -7.33% (inactive); in assay [8], -0.32% (inactive).

In the case of `CC(=O)C1=C(C)NC(C)=C(C(C)=O)C1c1cccs1`, the viability in assay [1] is 99%; in assay [3], 99% (inactive); in assay [4] it was 84.8% (inactive); in assay [5], 87% (inactive); in assay [6] (setting [9]), 81.7%; in assay [6] (setting [10]), 87%. Besides, the Her2 level in assay [2] is 86% (inactive). Moreover, the differential viability (reversal) in assay [6] (H69AR cells + 2 uM doxorubicin) was 5.3% (inactive). Moreover, the inhibition in assay [7] was -2.08% (inactive); in assay [8], -4% (inactive).

For `Cc1ccccc1NS(=O)(=O)c1cc(S(C)(=O)=O)ccc1Cl`, the viability in assay [1] is 96%; in assay [3] it was 96% (inactive); in assay [4], 110% (inactive); in assay [5] it was 94.4% (inactive); in assay [6] (setting [9]) it was 91.3%; in assay [6] (setting [10]), 94.4%. In assay [2], the Her2 level was 98.5% (inactive). Besides, in assay [6] (H69AR cells + 2 uM doxorubicin), the differential viability (reversal) is 3.12% (inactive). Besides, the inhibition was -2.4% (inactive) in assay [7] and -4.29% (inactive) in assay [8].

As to `COc1ccc(S(=O)(=O)N2CCN(C3CCCCCCC3)CC2)cc1`, the viability in assay [1] was 87.5%; in assay [3], 87.5% (inactive); in assay [4], 106% (inactive); in assay [5] it was 93.9% (inactive); in assay [6] (setting [9]), 100%; in assay [6] (setting [10]), 93.9%. The Her2 level in assay [2] was 89.5% (inactive). Further, in assay [6] (H69AR cells + 2 uM doxorubicin), the differential viability (reversal) was -6.63% (inactive). Further, the inhibition in assay [7] was -2.11% (inactive); in assay [8], -0.98% (inactive).

Consider `COc1cc(OC)cc(OCC(O)Cn2cnc(-c3ccccc3)c2)c1` (stereo not given), for which the viability in assay [1] was 90%; in assay [3], 90% (inactive); in assay [4], 88% (inactive); in assay [5], 83.8% (inactive); in assay [6] (setting [9]), 95.2%; in assay [6] (setting [10]) it was 83.8%. The Her2 level in assay [2] was 84% (inactive). For the same compound, the differential viability (reversal) in assay [6] (H69AR cells + 2 uM doxorubicin) is -11.4% (inactive). The inhibition was 3.64% (inactive) in assay [7] and -2.13% (inactive) in assay [8].

In the case of `CC1=C(C(=O)N2CCCCC2)C2(CCC(C)CC2)OC1=O` (stereo not given), the viability is 90% in assay [1]; 90% (inactive) in assay [3]; 109% (inactive) in assay [4]; 94.2% (inactive) in assay [5]; 81.3% in assay [6] (setting [9]); 94.2% in assay [6] (setting [10]). Also, in assay [2], the Her2 level was 102% (inactive). Besides, in assay [6] (H69AR cells + 2 uM doxorubicin), the differential viability (reversal) was 12.9% (inactive). In addition, the inhibition in assay [7] was -5.87% (inactive); in assay [8] it was -3.61% (inactive).

As for `COc1cc(OC)nc(NC(=O)CSc2nc3ccccc3o2)n1`, the viability in assay [1] is 87.5%; in assay [3], 87.5% (inactive); in assay [4] it was 97.7% (inactive); in assay [5] it was 92.4% (inactive); in assay [6] (setting [9]), 94.9%; in assay [6] (setting [10]), 92.4%. The Her2 level in assay [2] was 82.5% (inactive). Besides, the differential viability (reversal) in assay [6] (H69AR cells + 2 uM doxorubicin) is -2.58% (inactive). For the same compound, the inhibition in assay [7] is -6.4% (inactive); in assay [8], 2.95% (inactive).

On to `Cc1ccc(SCCNS(=O)(=O)c2ccc(F)cc2)cc1`, for which the viability was 85% in assay [1]; 85% (inactive) in assay [3]; 78.8% (inactive) in assay [4]; 105% (inactive) in assay [5]; 91.1% in assay [6] (setting [9]); 105% in assay [6] (setting [10]). Further, the Her2 level in assay [2] is 112% (inactive). For the same compound, in assay [6] (H69AR cells + 2 uM doxorubicin), the differential viability (reversal) is 13.5% (inactive). For the same compound, the inhibition in assay [7] was -6.8% (inactive); in assay [8] it was -2.42% (inactive).

Take `CCN(c1c(C)n(C)n(-c2ccccc2)c1=O)S(C)(=O)=O`: the viability in assay [1] is 98.5%; in assay [3], 98.5% (inactive); in assay [4] it was 102% (inactive); in assay [5] it was 95.6% (inactive); in assay [6] (setting [9]), 88.7%; in assay [6] (setting [10]), 95.6%. Also, the Her2 level in assay [2] was 79.5% (inactive). The differential viability (reversal) in assay [6] (H69AR cells + 2 uM doxorubicin) was 6.92% (inactive). The inhibition in assay [7] was -6.76% (inactive); in assay [8] it was 4.29% (inactive).

`CCOCCc1nnc(NC(=O)c2ccc(OC)c(OC)c2)s1`: the viability in assay [1] is 107%; in assay [3] it was 107% (inactive); in assay [4] it was 62.8% (inactive); in assay [5], 94.4% (inactive); in assay [6] (setting [9]) it was 96.4%; in assay [6] (setting [10]), 94.4%. The Her2 level in assay [2] was 86% (inactive). The differential viability (reversal) in assay [6] (H69AR cells + 2 uM doxorubicin) is -1.97% (inactive). Further, the inhibition in assay [7] is -6.4% (inactive); in assay [8] it was -3.39% (inactive).

In the case of `CCOC(=O)c1ccc(NS(=O)(=O)c2cccc3nsnc23)cc1`, the viability in assay [1] was 90.5%; in assay [3], 90.5% (inactive); in assay [4] it was 113% (inactive); in assay [5], 95.9% (inactive); in assay [6] (setting [9]) it was 99.1%; in assay [6] (setting [10]) it was 95.9%. Moreover, the Her2 level in assay [2] is 106% (inactive). For the same compound, in assay [6] (H69AR cells + 2 uM doxorubicin), the differential viability (reversal) is -3.26% (inactive). In addition, the figures for the inhibition in assay [7] and in assay [8] were 1.2% (inactive) and 2.22% (inactive), respectively.

Turning to `CC(C)C1C2=C(CC(C)(C)CC2=O)ON1c1ccccc1` (stereo not given), the viability in assay [1] was 90%; in assay [3], 90% (inactive); in assay [4], 95.8% (inactive); in assay [5], 93% (inactive); in assay [6] (setting [9]), 95.7%; in assay [6] (setting [10]) it was 93%. Also, in assay [2], the Her2 level was 90% (inactive). Further, the differential viability (reversal) in assay [6] (H69AR cells + 2 uM doxorubicin) is -2.63% (inactive). In addition, the inhibition is -1.6% (inactive) in assay [7] and -0.48% (inactive) in assay [8].
